Converted amounts (≈) assume the structure as drawn.
Experiments:
[1] = biological target: Protein farnesyltransferase (Rattus norvegicus, UniProt Q02293+Q04631); experiment: Inhibition of post-traslational processing of Ras protein in RAT1 cell line; type: functional, cell-based
Summary of the method: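 RAT1 cells transformed with viral Ha-ras were incubated with compound for 24 h, then lysed. Ras was immunoprecipitated and resolved by denaturing gel electrophoresis to detect inhibition of post-translational processing (farnesylation). IC50 derived.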

[2] = Inhibition of anchorage-independent growth of ras-transformed cells in soft agar; type: functional
Summary of the method: (§1)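 RAT1 cells transformed with v-ras or v-raf were grown in soft agar with compound. MIC is the minimum concentration reducing the size and number of colonies relative to vehicle-treated control. A v-mos-transformed cell line served as control, tested up to 2.5 µM.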

[3] = tested on: Rat1; experiment: Highest nontoxic concentration in RAT1 cells; type: functional
Summary of the method: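 Cultured RAT1 cells; viability assessed by viable staining with MTT. Value is the highest nontoxic concentration, i.e. the concentration compatible with ≥90% cell survival.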

[4] = Inhibition of human Geranylgeranyl transferase type I
Summary of the method: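 Recombinant human GGTase I. IC50 reported ±SEM with the number of determinations given.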

[5] = biological target: Protein farnesyltransferase (Homo sapiens, UniProt P49354+P49356); experiment: Inhibition of [3H]FPP incorporation into Ha-Ras by Farnesyltransferase; type: protein-complex assay
Summary of the method: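 Recombinant human Ha-Ras protein as acceptor, with [³H]FPP as farnesyl donor. Read-out is FTase-catalyzed radiolabel incorporation into Ha-Ras. IC50 is the concentration giving 50% inhibition, reported ±SEM with the number of determinations given.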

[6] = Inhibition of anchorage-independent growth of raf-transformed cells in soft agar; type: functional; summary of the method: as §1
[7] = biological target: Geranylgeranyl transferase type I (Bos taurus, UniProt P29702+Q5EAD5); experiment: Inhibition of bovine Geranylgeranyl transferase type I; type: protein-complex assay
Summary of the method: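 Type-I GGTase from bovine source. IC50 reported ±SEM with the number of determinations given.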

Compound	IC50 [1] [nM]	MIC [2] [µM]	CTE [3] [µM]	IC50 [4] [nM]	IC50 [5] [nM]	MIC [6] [µM]	IC50 [7] [nM]
N[C@@H](CS)CN1CCN(C(=O)c2cccc3ccccc23)C[C@@H]1CCOC1CC1	500	2.5 (≈ 1.03 µg/mL)	25	3900	1		
CCCC[C@H]1CN(C(=O)c2cccc3ccccc23)CCN1C[C@@H](N)CS	500	10 (≈ 3.86 µg/mL)	10		1	> 10	160
COCC[C@H]1CN(C(=O)c2cccc3ccccc23)CCN1C[C@@H](N)CS	500	10 (≈ 3.88 µg/mL)	>100		3	> 50	10000
CCCC[C@H]1CN(C(=O)c2ccccc2)CCN1C[C@@H](N)CS					24		
CCCC[C@H]1CN(C(=O)c2cccc(C)c2C)CCN1C[C@@H](N)CS					5		360
Cc1cccc(C(=O)N2CCN(C[C@@H](N)CS)CC2)c1C					160		2800
CC[C@H]1CN(C(=O)c2cccc(C)c2C)CCN1C[C@@H](N)CS					68		

From ChEMBL document CHEMBL1129531, “2-substituted piperazines as constrained amino acids. Application to the synthesis of potent, non carboxylic acid inhibitors of farnesyltransferase” (J Med Chem, 1996)
